697 NFkB inh: inhibitors of the PMA/ionomycin-induced NF-kB reporter in 697 B cells | inhibition, % at 4 µM | AID 435022 | 697 B-cell NF-kB luciferase reporter, 16 h | 0.33% of 330,000 active; in the data active = inhibition above about 35%
Jurkat NFkB inh: lowers PMA/ionomycin-induced NF-kB signal in Jurkat cells; 0.53% of 330,000 active; inhibition, % at 4 µM; AID 435003; PMA/ionomycin-induced NF-kB luciferase reporter, luminescence; in the data active = inhibition above about 50%
miR-122 sensor: miR-122 inhibition in Huh7 cells | Huh7 miR-122 Renilla luciferase sensor, 48 h; neutral wells = 0, positive control = 100 | activation (reporter increase), % at 12.5 µM | 0.3% of 340,000 active | AID 602342;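 active = mean replicate activation score at least 90 and every replicate individually at or above 90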;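 note: higher luciferase means less miR-122 activity so hits act as miR-122 inhibitors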
NR2E3 ag-1: activates human NR2E3 receptor; AID 602229; 0.35% of 360,000 active; CHO-S Gal4-NCOR/VP16-NR2E3 two-hybrid, luciferase; inhibition of corepressor binding, % at 3.98 µM; Q9Y5X4;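 active = inhibition above the mean of all tested compounds plus 3 SD, cut at about 70% in these data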;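 note: 0% = DMSO with NR2E3 transfected cells and 100% = cells lacking NR2E3 construct; higher means lower luciferase signal from less NR2E3 corepressor binding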
Target sequence (Q9Y5X4 whole entry, looked up, the tested form may be a part): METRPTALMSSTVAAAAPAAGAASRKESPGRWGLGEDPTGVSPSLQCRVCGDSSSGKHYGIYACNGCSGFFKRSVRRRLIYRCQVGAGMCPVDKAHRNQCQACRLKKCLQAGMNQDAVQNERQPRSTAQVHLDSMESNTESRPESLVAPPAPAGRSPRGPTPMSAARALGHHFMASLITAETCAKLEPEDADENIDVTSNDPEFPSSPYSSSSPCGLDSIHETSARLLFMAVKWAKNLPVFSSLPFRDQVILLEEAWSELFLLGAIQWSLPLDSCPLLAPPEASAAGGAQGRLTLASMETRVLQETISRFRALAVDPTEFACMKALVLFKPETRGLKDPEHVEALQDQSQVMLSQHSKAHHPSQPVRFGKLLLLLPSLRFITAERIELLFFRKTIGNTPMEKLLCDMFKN
NR2E3 ag-2: agonists of human nuclear receptor NR2E3; 0.12% of 320,000 active; inhibition of corepressor binding, % at 4.78 µM; Q9Y5X4; AID 2300; GST-NR2E3/biotin-RetCOR TR-FRET, 1536-well;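 active = percent inhibition above the cutoff of mean plus 3 SD of all tested compounds, set per screening campaign, cut at about 20% in these data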;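 note: 0% = DMSO wells and 100% = biotin wells as full block of FRET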
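System: GST-tagged NR2E3 plus biotinylated RetCOR corepressor; Amount: 1.35 nM GST-tagged NR2E3 final; Dosing: single nominal compound dose of 4.8 µM; Schedule: 5 h incubation at 4 °C; Technique: TR-FRET with europium anti-GST and streptavidin-D2, 340 nm excitation; Controls: biotin wells as high control, 0.6% DMSO wells as low control.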
FGF22 binding: shifts melting point of recombinant human FGF22; recombinant FGF22 thermal shift, SYPRO orange fluorescence; percent of sucrose octasulfate shift, DMSO zero; 1.5% of 340,000 active; AID 651658; Q9HCT0; activity (Tm shift, normalised), % at 9.99 µM;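 active = mean Tm shift, scaled 0 neutral to 100 positive control, at about 1.3% or above, every replicate too, limit read from the data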
Target sequence (Q9HCT0 whole entry, looked up): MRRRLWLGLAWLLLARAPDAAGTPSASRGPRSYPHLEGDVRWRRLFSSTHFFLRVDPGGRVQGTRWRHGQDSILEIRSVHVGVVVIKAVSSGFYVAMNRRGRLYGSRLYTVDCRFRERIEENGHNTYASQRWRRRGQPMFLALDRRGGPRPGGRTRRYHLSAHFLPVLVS
Numbers without * were called inactive; . = no result given; [ ] = dose if it differs, or a comment. An excerpt weighted towards active compounds, which were near 2.2% of everything screened.

SMILES	697 NFkB inh	Jurkat NFkB inh	miR-122 sensor	NR2E3 ag-1	NR2E3 ag-2	FGF22 binding
COc1ccccc1C(=O)NCC1(c2ccccc2)CCCC1	-6	1	-4	11	-3	43*
C(=N\Nc1nc(Nc2ccccc2)nc(Nc2ccccc2)n1)/c1ccncc1	20	-21	-3	5	-1	0
CCCCC(=O)Nc1ccc(NC(=O)c2ccc([N+](=O)[O-])cc2)cc1OC	6	1	.	-10	3	0
C[C@@H]1CN([C@H](C)CO)C(=O)c2c(c3ccccc3n2C)-c2ccccc2CO[C@@H]1CN(C)C(=O)[C@H]1CCCN1C	.	.	.	.	.	0
C[C@H]1CN([C@@H](C)CO)C(=O)c2cc(-c3ccc(C#N)cc3)cnc2O[C@@H]1CN(C)C(=O)c1cccnc1	.	.	.	.	.	0
O=C(c1ccccc1)c1cccs1	-5	11	.	-12	3	43*
Cc1nn(C)cc1-c1n[nH]c(=S)n1-c1ccc(F)cc1	-9	-12	.	-13	-1	0
COc1cc(OC)c(OC)cc1/C=C/c1cc(C(F)(F)F)[nH]c(=O)n1	25	6	0	-14	1	43*
CCOc1ncccc1C(=O)Nc1ccc(F)c(F)c1	-2	-6	-2	-31	-2	43*
COc1ccc(S(=O)(=O)N(C)C[C@@H]2OCCCC[C@@H](C)Oc3ccc(NC(=O)Nc4cccc5ccccc45)cc3C(=O)N([C@@H](C)CO)C[C@H]2C)cc1	.	.	0[16.7 µM]	.	.	1.3*
O=C(COC(=O)CNC(=O)c1ccccc1Cl)NC1CC1	10	14	-8	13	.	0
Cc1ccc2[nH]c(C(=O)O)c(-c3ccccc3)c2c1	-8	2	-20	-16	2	.
C/C(CCc1ccccc1)=N\NC(=O)COc1ccccc1C	7	11	.	-18	1	43*
Cn1cnc(S(=O)(=O)N2C[C@H](O)COC[C@H]3O[C@@H](CC(=O)NCc4ccc(F)cc4)CC[C@@H]32)c1	.	.	8[16.7 µM]	.	.	0
COc1ccc(S(=O)(=O)N[C@@H]2CC[C@@H](CCn3cc(C(C)C)nn3)O[C@H]2CO)cc1	.	.	-6[16.7 µM]	.	.	0
CC1(C)CC(NC(=O)c2sc3cc(Cl)ccc3c2Cl)CC(C)(C)N1	3	27	.	2	-3	43*
CNC(=S)NNC(=O)c1noc(C)c1C(=O)N1CCN(C(c2ccccc2)c2ccccc2)CC1	14	0	-4	-36	-2	44*
CC1(C)CC(=O)C(CC(=O)Nc2cc(C(F)(F)F)ccc2Cl)C(=O)C1	-20	-4	.	-10	-2	44*
CC1CCN(c2nc(N3CCCCC3)nc(N3CCCCC3)n2)CC1	-12	-1	-8	-8	4	43*
C[C@H](CO)N1C[C@H](C)[C@H](CN(C)S(=O)(=O)c2ccc(Cl)cc2)Oc2ccc(NS(=O)(=O)c3cn(C)cn3)cc2CC1=O	.	.	-4[16.7 µM]	.	.	0
COc1ccc(N2CCN(C(=O)c3ccc(CNS(=O)(=O)c4ccc(C)cc4)cc3)CC2)cc1	-12	9	-8	43	1	0
Nc1ccc2c(c1)C(=O)c1cc(N)c(Cl)cc1-2	.	.	.	9	.	43*
Cc1ccc(S(=O)(=O)c2c(N)n(Cc3ccco3)c3nc4ccccc4nc23)cc1	15	19	121*	8	-2	.
C[C@@H]1CCCCO[C@@H](CN(C)S(=O)(=O)c2cccs2)[C@H](C)CN([C@@H](C)CO)C(=O)c2cc(NC(=O)c3ccncc3)ccc2O1	.	.	9[16.7 µM]	.	.	0
CCc1ccc(NC(=O)CSc2ccc(-c3ccco3)nn2)cc1	10	1	.	-12	9	43*
SMILES	697 NFkB inh	Jurkat NFkB inh	miR-122 sensor	NR2E3 ag-1	NR2E3 ag-2	FGF22 binding
Cc1ccc(C(=O)N/N=C\C=C\c2ccc(Br)cc2)cn1	-11	-9	15	5	-5	43*
C[C@@H]1CN([C@H](C)CO)C(=O)c2cc(C#CC3CC3)cnc2O[C@@H]1CN(C)S(=O)(=O)c1cccc(F)c1	.	.	-8[16.7 µM]	.	.	0
COc1cc(C)c(C(C)C)cc1S(=O)(=O)N1CCN(C)CC1	21	12	149*	-10	2	.
C/C(=N\OCc1ccc(C#N)cc1)c1ccc(S(=O)(=O)N(C)C)cc1	-65	-39	.	-56	-1	0
C[C@@H]1CN([C@H](C)CO)S(=O)(=O)c2ccc(-c3cccnc3)cc2O[C@@H]1CN(C)CC1CCOCC1	.	.	23[16.7 µM]	.	.	0
CCn1nc(C)c(CCC(=O)O)c1C	3	6	.	-11	-3	43*
CN1CC(c2ccccc2)C2(SC(=S)N(Cc3ccco3)C2=O)C12C(=O)Nc1ccccc12 (configuration not stated)	-9	4	-2	2	3	.
CCC(C)C(=O)Nc1nnc(SCC(=O)Nc2ccccc2F)s1 (configuration not stated)	5	14	.	-6	-2	44*
N#C[C@@H]1[C@@H](c2ccc(C3=CCCCC3)cc2)[C@H](CO)N1C(=O)NC1CCCCC1	.	.	.	.	.	0
CCCNC(=O)N1CC[C@@H]2[C@H]1c1cc(-c3ccccc3)ccc1N(C)[C@H]2CO	.	.	-8[16.7 µM]	.	.	0
Clc1ccc(C2=NNC(=NCC3CCCO3)SC2)cc1 (configuration not stated)	-36	-56	8	-93	3	43*
O=C(CN1CCN(S(=O)(=O)c2ccc(Cl)cc2)CC1)NCc1cccs1	18	4	.	1	0	.
COc1cc(CNCCN2CCOCC2)ccc1OCC(=O)NC(C)(C)C	21	0	-4	-5	6	43*
CCCC(=O)Nc1ccc2oc(-c3ccc(OC)c(Br)c3)nc2c1	-73	-58	-6	-55	4	.
C/C=C/c1cnc2c(c1)C(=O)N([C@H](C)CO)C[C@H](C)[C@@H](CN(C)S(=O)(=O)c1cn(C)cn1)O2	.	.	13[16.7 µM]	.	.	0
COc1cc(/C=C/C(=O)Nc2cccc(S(=O)(=O)N3CCOCC3)c2)ccc1OCC#N	32	13	-2	3	1	4.1*
